System: U2OS
Assay: Multiplex assay against U2OS
Format: toxicity, cell-based
Conditions: human
Method in brief: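 Live cells were stained at seeding with Hoechst33342, BioTracker Green Microtubule Cytoskeleton Dye, MitoTracker Red and Annexin V Alexa Fluor 680, then imaged on a CQ1 microscope at 37°C and 5% CO2 after compound addition. CellPathfinder machine-learning gating split cells into Hoechst high-intensity objects or normal cells. Normal cells were split into healthy, pyknosed or fragmented nuclei, and pyknosed cells into mitotic or apoptotic. Tubulin, mitochondrial-mass and membrane-permeability phenotypes are per cents of healthy-nucleus cells.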

[1] = 12 h, 1 µM, compound concentration 1 uM, replicate 1
[2] = 12 h, 1 µM, compound concentration 1 uM, replicate 2
[3] = 12 h, 10 µM, compound concentration 10 uM, replicate 1
[4] = 12 h, 10 µM, compound concentration 10 uM, replicate 2
[5] = 24 h, 1 µM, compound concentration 1 uM, replicate 1
[6] = 24 h, 1 µM, compound concentration 1 uM, replicate 2
[7] = 24 h, 10 µM, compound concentration 10 uM, replicate 1
[8] = 24 h, 10 µM, compound concentration 10 uM, replicate 2
[9] = 48 h, 1 µM, compound concentration 1 uM, replicate 1
[10] = 48 h, 1 µM, compound concentration 1 uM, replicate 2
[11] = 48 h, 10 µM, compound concentration 10 uM, replicate 1
[12] = 48 h, 10 µM, compound concentration 10 uM, replicate 2

CC(C)Oc1ccccc1C(=O)Nc1ccccc1C(=O)Nc1cccc(S(=O)(=O)C(F)(F)F)c1
Population Apoptotic (%) [1]: 47%
Population Fragmented Nuclei (%) [1]: 14%
Population Healthy Nuclei (%) [1]: 67%
Population Hoechst High Intensity Objects (%) [1]: 11%
Population Membrane Permeable-Phenotype (%) [1]: 4%
Population Mitochondria Different-Phenotype (%) [1]: 61%
Population Mitotic Cells (%) [1]: 52%
Population Normal (%) [1]: 88%
Population Pyknosed Nuclei (%) [1]: 18%
Population Tubulin-Different-Phenotype (%) [1]: 55%
Total Cell Count [1]: 120
Population Apoptotic (%) [2]: 33%
Population Fragmented Nuclei (%) [2]: 20%
Population Healthy Nuclei (%) [2]: 74%
Population Hoechst High Intensity Objects (%) [2]: 5%
Population Membrane Permeable-Phenotype (%) [2]: 10%
Population Mitochondria Different-Phenotype (%) [2]: 45%
Population Mitotic Cells (%) [2]: 66%
Population Normal (%) [2]: 94%
Population Pyknosed Nuclei (%) [2]: 6%
Population Tubulin-Different-Phenotype (%) [2]: 37%
Total Cell Count [2]: 62
Population Apoptotic (%) [3]: 68%
Population Fragmented Nuclei (%) [3]: 14%
Population Healthy Nuclei (%) [3]: 61%
Population Hoechst High Intensity Objects (%) [3]: 8%
Population Membrane Permeable-Phenotype (%) [3]: 95%
Population Mitochondria Different-Phenotype (%) [3]: 61%
Population Mitotic Cells (%) [3]: 32%
Population Normal (%) [3]: 91%
Population Pyknosed Nuclei (%) [3]: 24%
Total Cell Count [3]: 142
Population Apoptotic (%) [4]: 90%
Population Fragmented Nuclei (%) [4]: 17%
Population Healthy Nuclei (%) [4]: 71%
Population Hoechst High Intensity Objects (%) [4]: 4%
Population Membrane Permeable-Phenotype (%) [4]: 97%
Population Mitochondria Different-Phenotype (%) [4]: 92%
Population Mitotic Cells (%) [4]: 10%
Population Normal (%) [4]: 96%
Population Pyknosed Nuclei (%) [4]: 10%
Population Tubulin-Different-Phenotype (%) [4]: 100%
Total Cell Count [4]: 53
Population Apoptotic (%) [5]: 55%
Population Fragmented Nuclei (%) [5]: 15%
Population Healthy Nuclei (%) [5]: 71%
Population Hoechst High Intensity Objects (%) [5]: 8%
Population Membrane Permeable-Phenotype (%) [5]: 2%
Population Mitochondria Different-Phenotype (%) [5]: 48%
Population Mitotic Cells (%) [5]: 44%
Population Normal (%) [5]: 91%
Population Pyknosed Nuclei (%) [5]: 13%
Population Tubulin-Different-Phenotype (%) [5]: 48%
Total Cell Count [5]: 109
Population Apoptotic (%) [6]: 33%
Population Fragmented Nuclei (%) [6]: 21%
Population Healthy Nuclei (%) [6]: 66%
Population Hoechst High Intensity Objects (%) [6]: 7%
Population Membrane Permeable-Phenotype (%) [6]: 11%
Population Mitochondria Different-Phenotype (%) [6]: 58%
Population Mitotic Cells (%) [6]: 66%
Population Normal (%) [6]: 92%
Population Pyknosed Nuclei (%) [6]: 11%
Population Tubulin-Different-Phenotype (%) [6]: 35%
Total Cell Count [6]: 57
Population Apoptotic (%) [7]: 74%
Population Fragmented Nuclei (%) [7]: 23%
Population Healthy Nuclei (%) [7]: 48%
Population Hoechst High Intensity Objects (%) [7]: 6%
Population Membrane Permeable-Phenotype (%) [7]: 92%
Population Mitochondria Different-Phenotype (%) [7]: 74%
Population Mitotic Cells (%) [7]: 25%
Population Normal (%) [7]: 93%
Population Pyknosed Nuclei (%) [7]: 27%
Population Tubulin-Different-Phenotype (%) [7]: 100%
Total Cell Count [7]: 148
Population Apoptotic (%) [8]: 100%
Population Fragmented Nuclei (%) [8]: 17%
Population Healthy Nuclei (%) [8]: 56%
Population Hoechst High Intensity Objects (%) [8]: 11%
Population Membrane Permeable-Phenotype (%) [8]: 91%
Population Mitochondria Different-Phenotype (%) [8]: 94%
Population Mitotic Cells (%) [8]: 0%
Population Normal (%) [8]: 88%
Population Tubulin-Different-Phenotype (%) [8]: 98%
Total Cell Count [8]: 55
Population Apoptotic (%) [9]: 81%
Population Fragmented Nuclei (%) [9]: 10%
Population Healthy Nuclei (%) [9]: 74%
Population Hoechst High Intensity Objects (%) [9]: 3%
Population Membrane Permeable-Phenotype (%) [9]: 4%
Population Mitochondria Different-Phenotype (%) [9]: 31%
Population Mitotic Cells (%) [9]: 18%
Population Normal (%) [9]: 96%
Population Pyknosed Nuclei (%) [9]: 14%
Population Tubulin-Different-Phenotype (%) [9]: 25%
Total Cell Count [9]: 109
Population Apoptotic (%) [10]: 66%
Population Fragmented Nuclei (%) [10]: 22%
Population Healthy Nuclei (%) [10]: 72%
Population Hoechst High Intensity Objects (%) [10]: 7%
Population Membrane Permeable-Phenotype (%) [10]: 18%
Population Mitochondria Different-Phenotype (%) [10]: 48%
Population Mitotic Cells (%) [10]: 33%
Population Normal (%) [10]: 92%
Population Pyknosed Nuclei (%) [10]: 5%
Population Tubulin-Different-Phenotype (%) [10]: 41%
Total Cell Count [10]: 56
Population Apoptotic (%) [11]: 77%
Population Fragmented Nuclei (%) [11]: 64%
Population Healthy Nuclei (%) [11]: 19%
Population Hoechst High Intensity Objects (%) [11]: 7%
Population Membrane Permeable-Phenotype (%) [11]: 36%
Population Mitochondria Different-Phenotype (%) [11]: 84%
Population Mitotic Cells (%) [11]: 22%
Population Normal (%) [11]: 93%
Population Pyknosed Nuclei (%) [11]: 15%
Population Tubulin-Different-Phenotype (%) [11]: 93%
Total Cell Count [11]: 190
Population Apoptotic (%) [12]: 64%
Population Fragmented Nuclei (%) [12]: 43%
Population Healthy Nuclei (%) [12]: 38%
Population Hoechst High Intensity Objects (%) [12]: 9%
Population Membrane Permeable-Phenotype (%) [12]: 62%
Population Mitochondria Different-Phenotype (%) [12]: 75%
Population Mitotic Cells (%) [12]: 36%
Population Normal (%) [12]: 90%
Population Pyknosed Nuclei (%) [12]: 17%
Population Tubulin-Different-Phenotype (%) [12]: 98%
Total Cell Count [12]: 64

COc1cc(Nc2nccc(-c3cnn4nc(OC)ccc34)n2)cc(C(F)(F)F)c1
Population Apoptotic (%) [1]: 27%
Population Fragmented Nuclei (%) [1]: 12%
Population Healthy Nuclei (%) [1]: 74%
Population Hoechst High Intensity Objects (%) [1]: 7%
Population Membrane Permeable-Phenotype (%) [1]: 6%
Population Mitochondria Different-Phenotype (%) [1]: 12%
Population Mitotic Cells (%) [1]: 72%
Population Normal (%) [1]: 92%
Population Pyknosed Nuclei (%) [1]: 12%
Population Tubulin-Different-Phenotype (%) [1]: 9%
Total Cell Count [1]: 189
Population Apoptotic (%) [2]: 50%
Population Fragmented Nuclei (%) [2]: 8%
Population Healthy Nuclei (%) [2]: 86%
Population Hoechst High Intensity Objects (%) [2]: 3%
Population Membrane Permeable-Phenotype (%) [2]: 2%
Population Mitochondria Different-Phenotype (%) [2]: 16%
Population Mitotic Cells (%) [2]: 50%
Population Normal (%) [2]: 96%
Population Pyknosed Nuclei (%) [2]: 5%
Population Tubulin-Different-Phenotype (%) [2]: 16%
Total Cell Count [2]: 44
Population Apoptotic (%) [3]: 60%
Population Fragmented Nuclei (%) [3]: 32%
Population Healthy Nuclei (%) [3]: 55%
Population Hoechst High Intensity Objects (%) [3]: 15%
Population Membrane Permeable-Phenotype (%) [3]: 7%
Population Mitochondria Different-Phenotype (%) [3]: 46%
Population Mitotic Cells (%) [3]: 39%
Population Normal (%) [3]: 84%
Population Pyknosed Nuclei (%) [3]: 11%
Population Tubulin-Different-Phenotype (%) [3]: 27%
Total Cell Count [3]: 192
Population Apoptotic (%) [4]: 33%
Population Fragmented Nuclei (%) [4]: 27%
Population Healthy Nuclei (%) [4]: 61%
Population Hoechst High Intensity Objects (%) [4]: 34%
Population Membrane Permeable-Phenotype (%) [4]: 3%
Population Mitochondria Different-Phenotype (%) [4]: 6%
Population Mitotic Cells (%) [4]: 66%
Population Normal (%) [4]: 65%
Population Tubulin-Different-Phenotype (%) [4]: 15%
Total Cell Count [4]: 82
Population Apoptotic (%) [5]: 24%
Population Fragmented Nuclei (%) [5]: 14%
Population Healthy Nuclei (%) [5]: 61%
Population Hoechst High Intensity Objects (%) [5]: 6%
Population Membrane Permeable-Phenotype (%) [5]: 7%
Population Mitochondria Different-Phenotype (%) [5]: 20%
Population Mitotic Cells (%) [5]: 75%
Population Normal (%) [5]: 93%
Population Pyknosed Nuclei (%) [5]: 24%
Population Tubulin-Different-Phenotype (%) [5]: 16%
Total Cell Count [5]: 214
Population Apoptotic (%) [6]: 45%
Population Fragmented Nuclei (%) [6]: 10%
Population Healthy Nuclei (%) [6]: 77%
Population Hoechst High Intensity Objects (%) [6]: 2%
Population Membrane Permeable-Phenotype (%) [6]: 4%
Population Mitochondria Different-Phenotype (%) [6]: 10%
Population Mitotic Cells (%) [6]: 54%
Population Normal (%) [6]: 97%
Population Pyknosed Nuclei (%) [6]: 12%
Population Tubulin-Different-Phenotype (%) [6]: 19%
Total Cell Count [6]: 43
Population Apoptotic (%) [7]: 65%
Population Fragmented Nuclei (%) [7]: 36%
Population Healthy Nuclei (%) [7]: 50%
Population Hoechst High Intensity Objects (%) [7]: 18%
Population Membrane Permeable-Phenotype (%) [7]: 2%
Population Mitochondria Different-Phenotype (%) [7]: 47%
Population Mitotic Cells (%) [7]: 34%
Population Normal (%) [7]: 81%
Population Pyknosed Nuclei (%) [7]: 13%
Population Tubulin-Different-Phenotype (%) [7]: 15%
Total Cell Count [7]: 197
Population Apoptotic (%) [8]: 50%
Population Fragmented Nuclei (%) [8]: 26%
Population Healthy Nuclei (%) [8]: 56%
Population Hoechst High Intensity Objects (%) [8]: 29%
Population Membrane Permeable-Phenotype (%) [8]: 0%
Population Mitochondria Different-Phenotype (%) [8]: 23%
Population Mitotic Cells (%) [8]: 50%
Population Normal (%) [8]: 70%
Population Pyknosed Nuclei (%) [8]: 17%
Population Tubulin-Different-Phenotype (%) [8]: 11%
Total Cell Count [8]: 90
Population Apoptotic (%) [9]: 53%
Population Fragmented Nuclei (%) [9]: 16%
Population Healthy Nuclei (%) [9]: 54%
Population Hoechst High Intensity Objects (%) [9]: 4%
Population Membrane Permeable-Phenotype (%) [9]: 6%
Population Mitochondria Different-Phenotype (%) [9]: 34%
Population Mitotic Cells (%) [9]: 46%
Population Normal (%) [9]: 95%
Population Pyknosed Nuclei (%) [9]: 28%
Population Tubulin-Different-Phenotype (%) [9]: 15%
Total Cell Count [9]: 257
Population Apoptotic (%) [10]: 55%
Population Fragmented Nuclei (%) [10]: 11%
Population Healthy Nuclei (%) [10]: 81%
Population Hoechst High Intensity Objects (%) [10]: 7%
Population Membrane Permeable-Phenotype (%) [10]: 15%
Population Mitochondria Different-Phenotype (%) [10]: 17%
Population Mitotic Cells (%) [10]: 44%
Population Normal (%) [10]: 92%
Population Pyknosed Nuclei (%) [10]: 7%
Population Tubulin-Different-Phenotype (%) [10]: 20%
Total Cell Count [10]: 55
Population Apoptotic (%) [11]: 62%
Population Fragmented Nuclei (%) [11]: 45%
Population Healthy Nuclei (%) [11]: 33%
Population Hoechst High Intensity Objects (%) [11]: 20%
Population Membrane Permeable-Phenotype (%) [11]: 14%
Population Mitochondria Different-Phenotype (%) [11]: 36%
Population Mitotic Cells (%) [11]: 37%
Population Normal (%) [11]: 79%
Population Pyknosed Nuclei (%) [11]: 21%
Population Tubulin-Different-Phenotype (%) [11]: 21%
Total Cell Count [11]: 200
Population Apoptotic (%) [12]: 69%
Population Fragmented Nuclei (%) [12]: 26%
Population Healthy Nuclei (%) [12]: 48%
Population Hoechst High Intensity Objects (%) [12]: 27%
Population Membrane Permeable-Phenotype (%) [12]: 8%
Population Mitochondria Different-Phenotype (%) [12]: 25%
Population Mitotic Cells (%) [12]: 30%
Population Normal (%) [12]: 72%
Population Pyknosed Nuclei (%) [12]: 26%
Population Tubulin-Different-Phenotype (%) [12]: 20%
Total Cell Count [12]: 127

— ChEMBL document CHEMBL4689842, “EUbOPEN Chemogenomics Library wave 1” (2021)
